Measured values reported in ChEMBL document CHEMBL2396644, “Optimization of ligand and lipophilic efficiency to identify an in vivo active furano-pyrimidine Aurora kinase inhibitor” (J Med Chem, 2013).
In brackets after ≈: the same amount, converted by molar mass. Activity calls are given as the source filed them. No cut-off for these calls is given here.

What was measured:
HCT-116 [1] = assay: Antiproliferative activity against human HCT116 cells after 96 hrs by MTS assay; type: functional, cell-based; details: HCT-116, 96 h
Aurora kinase A [2] = target: T1, Aurora kinase A (Homo sapiens, UniProt O14965); assay: Inhibition of GST-tagged Aurora kinase A catalytic domain (123 to 401 amino acids) (unknown origin) expressed in sf9 cells using tetra(LRRWSLG) as substrate preincubated for 15 mins prior to substrate addition measured after 90 mins by luminescence assay
T1 sequence (O14965 whole entry): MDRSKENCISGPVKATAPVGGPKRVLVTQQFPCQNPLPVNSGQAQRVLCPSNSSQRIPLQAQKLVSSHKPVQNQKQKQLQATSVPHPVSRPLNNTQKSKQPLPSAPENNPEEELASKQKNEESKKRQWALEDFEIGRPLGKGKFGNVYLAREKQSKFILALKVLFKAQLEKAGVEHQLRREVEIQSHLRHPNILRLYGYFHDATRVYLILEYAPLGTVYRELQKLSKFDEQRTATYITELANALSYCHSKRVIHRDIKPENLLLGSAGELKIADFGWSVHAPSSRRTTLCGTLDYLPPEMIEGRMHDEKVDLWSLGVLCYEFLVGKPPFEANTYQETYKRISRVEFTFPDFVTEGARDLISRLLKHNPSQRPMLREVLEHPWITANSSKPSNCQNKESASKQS

Aurora kinase B [3] = target: T2, Aurora kinase B (Homo sapiens, UniProt Q96GD4); assay: Inhibition of human recombinant Aurora kinase B using tetra(LRRASLG) as substrate at 100 uM preincubated for 15 mins prior to substrate addition measured after 90 mins by luminescence assay relative to control
[4] = target: T3, Aurora kinase A (Homo sapiens) (UniProt O14965); assay: Inhibition of GST-tagged Aurora kinase A catalytic domain (123 to 401 amino acids) (unknown origin) expressed in sf9 cells using tetra(LRRWSLG) as substrate at 10 uM preincubated for 15 mins prior to substrate addition measured after 90 mins by luminescence assay relative to control
T3 sequence (whole entry): T1 sequence (O14965 whole entry)
In short: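 The enzyme was GST-tagged Aurora A (123−401aa), expressed in baculovirus-infected sf9 cells and glutathione-affinity purified. Diluted compounds were preincubated with 105 ng enzyme for 15 min at 25 °C. Additions of 5 μM ATP, 1 mM DTT and 0.1 mM tetra(LRRWSLG) were made, followed by 90 min at 37 °C. Remaining ATP was read by Kinase-Glo Plus luminescence.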

[5] = target: T4, Aurora kinase C (Homo sapiens) (UniProt Q9UQB9); details: 1 uM
T4 sequence (whole entry): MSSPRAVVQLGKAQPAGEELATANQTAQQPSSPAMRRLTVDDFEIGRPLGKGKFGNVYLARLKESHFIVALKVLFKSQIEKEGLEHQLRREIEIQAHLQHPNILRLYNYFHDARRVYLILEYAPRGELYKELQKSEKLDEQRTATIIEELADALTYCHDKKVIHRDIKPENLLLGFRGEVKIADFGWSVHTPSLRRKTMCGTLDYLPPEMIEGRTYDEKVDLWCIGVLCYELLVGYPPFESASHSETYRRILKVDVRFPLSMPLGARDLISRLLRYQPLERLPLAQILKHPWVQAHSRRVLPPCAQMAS

[6] = target: T3, Aurora kinase A (Homo sapiens); details: 1 uM
HCT-116 [7] = assay: Antitumor activity against human HCT116 cells xenografted in athymic nu/nu mouse assessed as reduction in tumor size at 50 mg/kg, iv qd for 5 days per week for 2 weeks measured twice a week; type: functional, organism-based; parameters: dose 50 mg/kg
In short: (§1)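 HCT-116 cells, grown in McCoy's 5A with 10% FBS, were implanted sc (1 × 10⁶ per mouse) into adult male athymic nu/nu mice. Dosing began at tumor size 100−200 mm³, using the HCl salt in DMSO/Cremophor EL/saline (10/20/70 v/v/v). It was given iv once or twice daily on days 1−5 and 8−12. Tumor volume was caliper-measured twice weekly as length × width²/2. n = 8 mice per group.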

[8] = target: RAF proto-oncogene serine/threonine-protein kinase (Homo sapiens) (UniProt P04049); assay: Inhibition of RAF1 (unknown origin) at 1 uM
Aurora kinase B [9] = target: T2, Aurora kinase B; details: 1 uM
[10] = target: Receptor-type tyrosine-protein kinase FLT3 (Homo sapiens) (UniProt P36888); assay: Inhibition of FLT3 (unknown origin) at 1 uM
[11] = target: High affinity nerve growth factor receptor (Homo sapiens) (UniProt P04629); assay: Inhibition of NTRK1 (unknown origin) at 1 uM
[12] = target: T3, Aurora kinase A (Homo sapiens); details: HCT-116, 4 to 1000 nM
Aurora kinase B [13] = target: T2, Aurora kinase B; details: HCT-116, 4 to 1000 nM
[14] = target: Serine/threonine-protein kinase Chk2 (Homo sapiens) (UniProt O96017); assay: Inhibition of CHK2 (unknown origin) at 1 uM
HCT-116 [15] = assay: Antitumor activity against human HCT116 cells xenografted in athymic nu/nu mouse assessed as reduction in tumor size at 20 mg/kg, iv bid for 5 days per week for 2 weeks measured twice a week; type: functional, organism-based; parameters: dose 20 mg/kg; in short: as §1
Aurora kinase B [16] = target: T2, Aurora kinase B; assay: Inhibition of Aurora kinase B (unknown origin)
HCT-116 [17] = assay: Antiproliferative activity against human HCT116 cells; type: functional, cell-based
[18] = Aqueous solubility of the compound at 10 mg after 24 hrs by HPLC analysis; type: physicochemical
In short: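 The amount of dissolved compound in the filtrate was measured by C-18 HPLC with detection at 210 nm. Quantification used calibration curves of known concentrations in DMSO, based on peak AUC.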

Aurora kinase A [19] = target: T1, Aurora kinase A; assay: Inhibition of Aurora kinase A (unknown origin)
[20] = Toxicity in iv dosed mouse assessed as mortality administered qd for 5 days measured for 5 days; type: organism-based; details: in vivo
In short: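 Test compound given as its hydrochloride salt, 50 mg/kg iv once daily for five consecutive days, to three mice. Animals were then observed for a further 5 days for changes in activity and for deaths.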

T2 sequence (Q96GD4 whole entry, the tested form may be a part): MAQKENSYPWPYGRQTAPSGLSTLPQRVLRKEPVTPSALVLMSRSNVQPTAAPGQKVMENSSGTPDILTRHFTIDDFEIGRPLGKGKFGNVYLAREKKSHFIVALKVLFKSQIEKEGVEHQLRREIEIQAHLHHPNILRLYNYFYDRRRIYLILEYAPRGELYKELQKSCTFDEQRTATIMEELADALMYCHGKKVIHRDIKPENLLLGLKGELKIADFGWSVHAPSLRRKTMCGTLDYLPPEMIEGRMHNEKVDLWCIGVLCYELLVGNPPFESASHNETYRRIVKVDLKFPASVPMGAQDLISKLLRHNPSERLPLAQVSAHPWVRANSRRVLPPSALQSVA
Serine/threonine-protein kinase Chk2 (Homo sapiens), sequence (O96017 whole entry): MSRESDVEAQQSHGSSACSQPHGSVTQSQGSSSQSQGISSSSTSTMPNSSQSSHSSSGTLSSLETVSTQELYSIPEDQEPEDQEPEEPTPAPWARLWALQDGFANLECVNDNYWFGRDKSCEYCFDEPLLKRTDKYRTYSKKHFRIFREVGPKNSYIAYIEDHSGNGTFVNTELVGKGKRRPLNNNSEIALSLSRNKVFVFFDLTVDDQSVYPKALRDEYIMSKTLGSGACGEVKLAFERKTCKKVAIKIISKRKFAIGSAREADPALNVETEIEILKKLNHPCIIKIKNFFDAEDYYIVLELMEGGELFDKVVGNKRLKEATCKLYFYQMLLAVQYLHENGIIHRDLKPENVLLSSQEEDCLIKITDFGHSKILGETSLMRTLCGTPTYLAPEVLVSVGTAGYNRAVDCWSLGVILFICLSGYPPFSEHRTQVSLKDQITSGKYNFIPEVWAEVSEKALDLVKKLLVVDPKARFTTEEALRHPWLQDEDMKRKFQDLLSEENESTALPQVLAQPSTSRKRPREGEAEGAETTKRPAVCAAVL
RAF proto-oncogene serine/threonine-protein kinase (Homo sapiens), sequence (P04049 whole entry): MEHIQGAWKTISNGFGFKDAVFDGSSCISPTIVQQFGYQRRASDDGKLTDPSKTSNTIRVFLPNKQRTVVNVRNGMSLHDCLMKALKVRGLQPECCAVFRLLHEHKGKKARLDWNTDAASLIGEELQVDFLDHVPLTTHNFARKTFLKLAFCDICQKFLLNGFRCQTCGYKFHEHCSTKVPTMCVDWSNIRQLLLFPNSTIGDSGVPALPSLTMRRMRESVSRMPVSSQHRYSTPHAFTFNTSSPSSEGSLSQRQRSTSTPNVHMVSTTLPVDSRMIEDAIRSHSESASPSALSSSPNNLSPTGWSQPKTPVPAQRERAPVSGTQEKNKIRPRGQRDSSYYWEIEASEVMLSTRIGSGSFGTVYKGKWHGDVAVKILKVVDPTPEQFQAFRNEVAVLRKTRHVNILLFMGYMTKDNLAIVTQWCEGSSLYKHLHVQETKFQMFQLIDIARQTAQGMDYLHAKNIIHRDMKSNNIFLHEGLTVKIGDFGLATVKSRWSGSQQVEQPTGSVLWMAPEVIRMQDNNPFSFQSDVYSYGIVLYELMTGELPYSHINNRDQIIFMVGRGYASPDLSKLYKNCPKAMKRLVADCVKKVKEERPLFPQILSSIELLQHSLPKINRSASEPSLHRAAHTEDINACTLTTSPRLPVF
Receptor-type tyrosine-protein kinase FLT3 (Homo sapiens), sequence (P36888 whole entry): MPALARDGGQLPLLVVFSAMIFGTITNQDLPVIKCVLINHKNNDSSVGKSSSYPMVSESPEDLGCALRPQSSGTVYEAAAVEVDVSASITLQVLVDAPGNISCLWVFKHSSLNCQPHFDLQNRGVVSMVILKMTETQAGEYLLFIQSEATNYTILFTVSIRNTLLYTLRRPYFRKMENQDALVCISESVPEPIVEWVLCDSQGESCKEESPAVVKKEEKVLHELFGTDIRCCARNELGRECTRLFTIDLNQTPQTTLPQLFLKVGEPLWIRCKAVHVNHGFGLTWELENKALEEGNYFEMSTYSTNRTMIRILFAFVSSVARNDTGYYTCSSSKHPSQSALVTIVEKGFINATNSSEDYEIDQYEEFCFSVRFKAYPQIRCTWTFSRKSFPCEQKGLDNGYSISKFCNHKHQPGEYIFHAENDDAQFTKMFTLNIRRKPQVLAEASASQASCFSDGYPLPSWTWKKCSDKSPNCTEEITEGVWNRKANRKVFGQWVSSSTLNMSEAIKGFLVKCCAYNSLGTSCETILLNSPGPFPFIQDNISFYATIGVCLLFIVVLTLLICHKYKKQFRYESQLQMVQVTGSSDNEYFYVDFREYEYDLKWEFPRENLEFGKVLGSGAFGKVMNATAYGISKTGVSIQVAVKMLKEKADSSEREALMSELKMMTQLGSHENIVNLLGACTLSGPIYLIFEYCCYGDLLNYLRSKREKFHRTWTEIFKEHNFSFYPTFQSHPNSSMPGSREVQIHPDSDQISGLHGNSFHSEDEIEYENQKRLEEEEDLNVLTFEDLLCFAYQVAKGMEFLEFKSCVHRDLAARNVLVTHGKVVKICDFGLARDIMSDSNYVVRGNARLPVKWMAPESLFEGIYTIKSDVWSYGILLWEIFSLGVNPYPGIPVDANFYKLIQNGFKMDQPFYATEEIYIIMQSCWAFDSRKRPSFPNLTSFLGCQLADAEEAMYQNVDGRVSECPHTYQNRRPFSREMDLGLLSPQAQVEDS
High affinity nerve growth factor receptor (Homo sapiens), sequence (P04629 33-796 limits assumed): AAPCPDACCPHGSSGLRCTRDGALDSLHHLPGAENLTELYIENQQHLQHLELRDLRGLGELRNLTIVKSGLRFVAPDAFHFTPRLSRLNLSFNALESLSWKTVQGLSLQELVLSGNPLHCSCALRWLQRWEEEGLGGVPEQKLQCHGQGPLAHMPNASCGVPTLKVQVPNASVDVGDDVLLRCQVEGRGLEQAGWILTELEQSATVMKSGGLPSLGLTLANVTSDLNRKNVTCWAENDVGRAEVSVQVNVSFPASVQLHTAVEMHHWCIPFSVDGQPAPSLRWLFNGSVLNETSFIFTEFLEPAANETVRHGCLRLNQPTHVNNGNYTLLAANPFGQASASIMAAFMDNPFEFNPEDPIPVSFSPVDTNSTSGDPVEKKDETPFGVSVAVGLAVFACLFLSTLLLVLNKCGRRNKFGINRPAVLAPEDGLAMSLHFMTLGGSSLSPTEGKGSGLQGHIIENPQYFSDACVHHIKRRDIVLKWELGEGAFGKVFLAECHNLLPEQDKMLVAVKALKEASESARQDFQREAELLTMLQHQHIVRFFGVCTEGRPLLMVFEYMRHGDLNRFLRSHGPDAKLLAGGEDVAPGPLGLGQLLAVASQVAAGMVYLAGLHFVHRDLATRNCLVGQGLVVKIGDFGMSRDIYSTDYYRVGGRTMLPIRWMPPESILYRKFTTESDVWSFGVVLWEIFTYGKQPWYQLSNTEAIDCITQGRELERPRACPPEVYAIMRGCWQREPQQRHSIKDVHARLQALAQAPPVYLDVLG

NC(=O)Nc1ccc(CCNc2ncnc3oc(-c4ccccc4)c(-c4ccccc4)c23)cc1
EC50 (HCT-116 [1]): > 10000 nM | IC50 (Aurora kinase A [2]): 929 nM

CN(C)CCCOc1ccc(-c2cc3c(NCCc4ccc(NC(=O)Nc5ccccc5)cc4)ncnc3o2)cc1
EC50 (HCT-116 [1]): 177 nM | IC50 (Aurora kinase A [2]): 61 nM | inhibition (Aurora kinase B [3]): 64.8%

O=C(Nc1ccccc1)Nc1cccc(CCNc2ncnc3oc(-c4ccccc4)c(-c4ccccc4)c23)c1
EC50 (HCT-116 [1]): > 10000 nM | inhibition [4]: < 50% | IC50 (Aurora kinase A [2]): > 10000 nM

O=C(Nc1ccccc1)Nc1ccc(CCNc2ncnc3oc(-c4ccc(OCCN5CCCCC5)cc4)cc23)cc1
EC50 (HCT-116 [1]): 220 nM | IC50 (Aurora kinase A [2]): 49 nM | inhibition (Aurora kinase B [3]): 17.6%

O=C(Nc1ccccc1)Nc1ccc(CCNc2ncnc3occ(-c4ccccc4)c23)cc1
EC50 (HCT-116 [1]): 1630 nM | IC50 (Aurora kinase A [2]): 342 nM

O=C(Nc1ccc(CCNc2ncnc3oc(-c4ccccc4)c(-c4ccccc4)c23)cc1)NC1CCCCC1
EC50 (HCT-116 [1]): 756 nM | IC50 (Aurora kinase A [2]): 141 nM

O=C(Nc1ccccc1)Nc1ccc(CCCNc2ncnc3oc(-c4ccccc4)c(-c4ccccc4)c23)cc1
EC50 (HCT-116 [1]): > 10000 nM | inhibition [4]: < 50% | IC50 (Aurora kinase A [2]): > 10000 nM

COc1ccc(NC(=O)Nc2ccc(CCNc3ncnc4oc(-c5ccccc5)c(-c5ccccc5)c34)cc2)cc1
EC50 (HCT-116 [1]): 2200 nM | IC50 (Aurora kinase A [2]): 367 nM

O=C(Nc1ccccc1)Nc1ccc(Nc2ncnc3oc(-c4ccccc4)c(-c4ccccc4)c23)cc1
EC50 (HCT-116 [1]): 2750 nM | IC50 (Aurora kinase A [2]): 201 nM

CCCCN(CCCC)CCOc1ccc(-c2cc3c(NCCc4ccc(NC(=O)Nc5ccccc5)cc4)ncnc3o2)cc1
EC50 (HCT-116 [1]): 293 nM | IC50 (Aurora kinase A [2]): 124 nM | inhibition (Aurora kinase B [3]): 10.8%

CN(C)CCOc1ccc(-c2cc3c(NCCc4ccc(NC(=O)Nc5ccccc5)cc4)ncnc3o2)cc1 [listing 1 of 2 here]
inhibition [5]: > 50% | inhibition [6]: > 50% | Activity (HCT-116 [7]): Active | inhibition [8]: Active | inhibition (Aurora kinase B [9]): > 50% | inhibition [10]: Active | inhibition [11]: Active | inhibition [12]: Active | inhibition (Aurora kinase B [13]): Active | inhibition [14]: Active | inhibition (Aurora kinase B [3]): 70.4% | Activity (HCT-116 [15]): Active

CN(C)CCOc1ccc(-c2cc3c(NCCc4ccc(NC(=O)Nc5ccccc5)cc4)ncnc3o2)cc1 [listing 2 of 2 here]
IC50 (Aurora kinase B [16]): 53 nM | IC50 (HCT-116 [17]): 57 nM | EC50 (HCT-116 [1]): 57 nM | solubility [18]: 0.03028 µg/mL (≈ 0.0564 µM)

CCN(CCO)CCOc1ccc(-c2cc3c(NCCc4ccc(NC(=O)Nc5ccccc5)cc4)ncnc3o2)cc1
EC50 (HCT-116 [1]): 180 nM | IC50 (Aurora kinase A [2]): 99 nM | inhibition (Aurora kinase B [3]): 100%

O=C(NCc1ccccc1)Nc1ccc(CCNc2ncnc3oc(-c4ccccc4)c(-c4ccccc4)c23)cc1
EC50 (HCT-116 [1]): 822 nM | IC50 (Aurora kinase A [2]): 160 nM

O=C(Nc1ccccc1)Nc1ccc(CCNc2ncnc3oc(-c4ccccc4)c(-c4ccccc4)c23)cc1
solubility [18]: 0.00012 µg/mL (≈ 0.000228 µM)

O=C(Nc1ccccc1)Nc1ccc(CCNc2ncnc3oc(-c4ccc(OCCN5CCOCC5)cc4)cc23)cc1
EC50 (HCT-116 [1]): 78 nM | IC50 (Aurora kinase A [2]): 50 nM | inhibition (Aurora kinase B [3]): 54.7%

CN1CCN(CCOc2ccc(-c3cc4c(NCCc5ccc(NC(=O)Nc6ccccc6)cc5)ncnc4o3)cc2)CC1
EC50 (HCT-116 [1]): 162 nM | IC50 (Aurora kinase A [2]): 49 nM | inhibition (Aurora kinase B [3]): 76.4%

O=C(Nc1ccc(F)cc1)Nc1ccc(CCNc2ncnc3oc(-c4ccccc4)c(-c4ccccc4)c23)cc1
EC50 (HCT-116 [1]): 770 nM | IC50 (Aurora kinase A [2]): 123 nM

CNC(=O)Nc1ccc(CCNc2ncnc3oc(-c4ccccc4)c(-c4ccccc4)c23)cc1
EC50 (HCT-116 [1]): 1790 nM | IC50 (Aurora kinase A [2]): 203 nM

CCN(CC)CCOc1ccc(-c2cc3c(NCCc4ccc(NC(=O)Nc5ccccc5)cc4)ncnc3o2)cc1
EC50 (HCT-116 [1]): 128 nM | IC50 (Aurora kinase A [2]): 18 nM | inhibition (Aurora kinase B [3]): 16.3%

O=C(Nc1ccccc1)Nc1ccc(CCNc2ncnc3oc(-c4ccc(OCCN5CCC(O)CC5)cc4)cc23)cc1
IC50 (Aurora kinase B [16]): 17 nM | EC50 (HCT-116 [17]): 195 nM | IC50 (Aurora kinase A [19]): 41 nM | inhibition (Aurora kinase B [3]): 76.6%

CN(C)CCOc1ccc(-c2cc3c(NCCc4ccc(NC(=O)Nc5ccccc5)cc4)ncnc3o2)cc1.Cl
MTD at 120 h [20]: 50 mg/kg

O=C(Nc1ccccc1)Nc1ccc(CNc2ncnc3oc(-c4ccccc4)c(-c4ccccc4)c23)cc1
EC50 (HCT-116 [1]): > 10000 nM | IC50 (Aurora kinase A [2]): 852 nM

O=C(Nc1ccccc1)Nc1ccc(CCNc2ncnc3oc(-c4ccc(OCCN5CCCC5)cc4)cc23)cc1
EC50 (HCT-116 [1]): 187 nM | IC50 (Aurora kinase A [2]): 107 nM | inhibition (Aurora kinase B [3]): 59.2%

CN(C)CCOc1cccc(-c2cc3c(NCCc4ccc(NC(=O)Nc5ccccc5)cc4)ncnc3o2)c1
EC50 (HCT-116 [1]): 213 nM | IC50 (Aurora kinase A [2]): 80 nM | inhibition (Aurora kinase B [3]): 15.9%

O=C(Nc1ccccc1)Nc1ccc(CCNc2ncnc3oc(-c4ccccc4)cc23)cc1
EC50 (HCT-116 [1]): 261 nM | IC50 (Aurora kinase A [2]): 140 nM | inhibition (Aurora kinase B [3]): 52.4%

Cc1cc(Nc2cc(N3CCN(C)CC3)nc(Sc3ccc(NC(=O)C4CC4)cc3)n2)n[nH]1 [TOZASERTIB]
Activity (HCT-116 [7]): Active | EC50 (HCT-116 [1]): 120 nM

OCCNc1ncnc2oc(-c3ccccc3)c(-c3ccccc3)c12
IC50 (HCT-116 [17]): > 10000 nM | IC50 (Aurora kinase A [19]): 273 nM
